Converted amounts (≈) assume the structure as drawn.
Tests used:
Aspergillus flavus = assay: Antifungal activity against Aspergillus flavus ATCC 9170; type: functional
In short: (§1)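 Broth microdilution per CLSI M38-A2 in RPMI-1640 with MOPS at pH 7.0. Inoculum 1-5 × 10^3 CFU/mL, with twofold compound dilutions spanning 250-0.24 µg/ml (final DMSO <1%). Plates incubated at 35 °C, moist and dark, and read when the control fungus had grown. MIC is total growth inhibition. MFC comes from subculturing clear wells in duplicate onto SDA.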

Cryptococcus neoformans = assay: Antifungal activity against Cryptococcus neoformans ATCC 32264; type: functional
In short: (§2)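 CLSI M27-A3 broth microdilution in RPMI-1640 buffered to pH 7.0 with MOPS. Inoculum 1-5 × 10^3 CFU/mL. Compound twofold dilutions from 250 to 0.24 µg/ml, final DMSO <1%. Incubated at 35 °C in a moist, dark chamber and read at 48 h. MIC is the lowest concentration giving total growth inhibition. For MFC, 5 µL from clear wells was plated in duplicate on SDA; MFC is the lowest concentration with no growth.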

Candida albicans = assay: Antifungal activity against Candida albicans ATCC 10213; type: functional; in short: as §2
Aspergillus niger = assay: Antifungal activity against Aspergillus niger ATCC 9029; type: functional; in short: as §1
Aspergillus fumigatus = assay: Antifungal activity against Aspergillus fumigatus ATCC 26934; type: functional; in short: as §1
[1] = Cytotoxicity against human erythrocytes assessed as hemolysis by spectrometric analysis; type: cell-based, Erythrocyte
In short: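 Human heparinized red blood cells were washed in PBS at pH 7.0 and suspended at 4% in sterile 5% glucose. Compounds from DMSO stocks were diluted in 5% glucose to final concentrations of 250 to 0.24 µg/ml and incubated with the cells at 37 °C. Released hemoglobin was read at 540 nm. HC50 is the concentration giving 50% lysis relative to the drug-free value.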

MCF7 = assay: Cytotoxicity against human MCF7 cells assessed as cell growth after 2 days by sulforhodamine B assay; type: functional; settings: MCF7, 48 h
In short: (§3)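 NCI cell lines were run by the Monks method: cells were plated with compounds from DMSO stocks and incubated 2 days at 37 °C in 5% CO2, in duplicate. Cells were fixed with cold TCA, stained with 0.4% SRB, and the bound dye was solubilized in 10 mM tris-base and read at 515 nm. The zero-day control was subtracted, and GI50 was taken from the curves.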

NCI-H460 = assay: Cytotoxicity against human H460 cells assessed as cell growth after 2 days by sulforhodamine B assay; type: functional; settings: NCI-H460, 48 h; in short: as §3
Trichophyton rubrum = assay: Antifungal activity against Trichophyton rubrum C 113 2000; type: functional
In short: (§4)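 Dermatophytes tested by CLSI M38-A2 microdilution in MOPS-buffered RPMI-1640 at pH 7.0. Inoculum 1-5 × 10^3 CFU/mL; compounds 250 to 0.24 µg/ml in twofold steps, final DMSO <1%. Incubated at 28 °C in a moist, dark chamber and read according to control growth. MIC is the lowest concentration with complete inhibition. MFC is the lowest concentration with no growth after duplicate subculture on SDA.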

[2] = test system: Trichophyton mentagrophytes; assay: Antifungal activity against Trichophyton mentagrophytes ATCC 9972; type: functional; in short: as §4
Nannizzia gypsea = assay: Antifungal activity against Microsporum gypseum C 115 2000; type: functional; in short: as §4
SF-268 = assay: Cytotoxicity against human SF268 cells assessed as cell growth after 2 days by sulforhodamine B assay; type: functional; settings: SF-268, 48 h; in short: as §3
Candida tropicalis = assay: Antifungal activity against Candida tropicalis C 131 2000; type: functional; in short: as §2
Saccharomyces cerevisiae = assay: Antifungal activity against Saccharomyces cerevisiae ATCC 9763; type: functional; in short: as §2

Structure (SMILES) | MFC (Aspergillus flavus) [µg/mL] | MIC (Aspergillus flavus) [µg/mL] | MFC (Cryptococcus neoformans) [µg/mL] | MIC (Cryptococcus neoformans) [µg/mL] | MFC (Candida albicans) [µg/mL] | MIC (Candida albicans) [µg/mL] | MFC (Aspergillus niger) [µg/mL] | MIC (Aspergillus niger) [µg/mL] | MFC (Aspergillus fumigatus) [µg/mL] | MIC (Aspergillus fumigatus) [µg/mL] | HC50 [1] [µg/mL] | GI50 (MCF7) [µg/mL] | GI50 (NCI-H460) [µg/mL] | MFC (Trichophyton rubrum) [µg/mL] | MIC (Trichophyton rubrum) [µg/mL] | MFC [2] [µg/mL] | MIC [2] [µg/mL] | MFC (Nannizzia gypsea) [µg/mL] | MIC (Nannizzia gypsea) [µg/mL] | GI50 (SF-268) [µg/mL] | other results
O=C1C(Cl)=C(Cl)C(=O)N1CCCCc1ccccc1 | 31.2 (≈ 105 µM) | 15.6 (≈ 52.4 µM) | 3.9 (≈ 13.1 µM) | 3.9 (≈ 13.1 µM) | 15.6 (≈ 52.4 µM) | 7.81 (≈ 26.2 µM) | 15.6 (≈ 52.4 µM) | 15.6 (≈ 52.4 µM) | 62.5 (≈ 210 µM) | 31.2 (≈ 105 µM) | > 250 | > 10 | > 10 | 7.81 (≈ 26.2 µM) | 3.9 (≈ 13.1 µM) | 7.81 (≈ 26.2 µM) | 3.9 (≈ 13.1 µM) | 31.2 (≈ 105 µM) | 15.6 (≈ 52.4 µM) | > 10 | MFC (Candida tropicalis): 15.6 µg/mL (≈ 52.4 µM); MIC (Candida tropicalis): 7.81 µg/mL (≈ 26.2 µM); MFC (Saccharomyces cerevisiae): 7.81 µg/mL (≈ 26.2 µM); MIC (Saccharomyces cerevisiae): 3.9 µg/mL (≈ 13.1 µM)
O=C1C=CC(=O)N1c1ccc(Cl)cc1 | 125 (≈ 602 µM) | 62.5 (≈ 301 µM) | 7.81 (≈ 37.6 µM) | 3.9 (≈ 18.8 µM) | 62.5 (≈ 301 µM) | 62.5 (≈ 301 µM) | 62.5 (≈ 301 µM) | 31.2 (≈ 151 µM) | 125 (≈ 602 µM) | 62.5 (≈ 301 µM) | > 250 | > 10 | > 10 | 7.81 (≈ 37.6 µM) | 3.9 (≈ 18.8 µM) | 7.81 (≈ 37.6 µM) | 3.9 (≈ 18.8 µM) | 7.81 (≈ 37.6 µM) | 3.9 (≈ 18.8 µM) | > 10 | MFC (Candida tropicalis): 15.6 µg/mL (≈ 75.3 µM); MIC (Candida tropicalis): 7.81 µg/mL (≈ 37.6 µM); MFC (Saccharomyces cerevisiae): 7.81 µg/mL (≈ 37.6 µM); MIC (Saccharomyces cerevisiae): 3.9 µg/mL (≈ 18.8 µM)
CC1=CC(=O)N(CCCCc2ccccc2)C1=O | 125 (≈ 514 µM) | 62.5 (≈ 257 µM) | 62.5 (≈ 257 µM) | 31.2 (≈ 128 µM) | 125 (≈ 514 µM) | 62.5 (≈ 257 µM) | 125 (≈ 514 µM) | 62.5 (≈ 257 µM) | 62.5 (≈ 257 µM) | 31.2 (≈ 128 µM) | > 250 | > 10 | > 10 | 15.6 (≈ 64.2 µM) | 3.9 (≈ 16 µM) | 31.2 (≈ 128 µM) | 31.2 (≈ 128 µM) | 15.6 (≈ 64.2 µM) | 3.9 (≈ 16 µM) | > 10 | MFC (Candida tropicalis): 125 µg/mL (≈ 514 µM); MIC (Candida tropicalis): 62.5 µg/mL (≈ 257 µM); MFC (Saccharomyces cerevisiae): 62.5 µg/mL (≈ 257 µM); MIC (Saccharomyces cerevisiae): 31.2 µg/mL (≈ 128 µM)
COc1cccc(N2C(=O)C=CC2=O)c1 | 62.5 (≈ 308 µM) | 31.2 (≈ 154 µM) | 7.81 (≈ 38.4 µM) | 3.9 (≈ 19.2 µM) | 62.5 (≈ 308 µM) | 15.6 (≈ 76.9 µM) | 62.5 (≈ 308 µM) | 31.2 (≈ 154 µM) | 62.5 (≈ 308 µM) | 31.2 (≈ 154 µM) | > 250 | > 10 | > 10 | 3.9 (≈ 19.2 µM) | 1.95 (≈ 9.6 µM) | 3.9 (≈ 19.2 µM) | 1.95 (≈ 9.6 µM) | 7.81 (≈ 38.4 µM) | 3.9 (≈ 19.2 µM) | > 10 | MFC (Candida tropicalis): 62.5 µg/mL (≈ 308 µM); MIC (Candida tropicalis): 15.6 µg/mL (≈ 76.9 µM); MFC (Saccharomyces cerevisiae): 7.81 µg/mL (≈ 38.4 µM); MIC (Saccharomyces cerevisiae): 3.9 µg/mL (≈ 19.2 µM)
O=C1C(Cl)=C(Cl)C(=O)N1Cc1ccccc1 | 31.2 (≈ 122 µM) | 31.2 (≈ 122 µM) | 15.6 (≈ 61 µM) | 7.81 (≈ 30.5 µM) | 31.2 (≈ 122 µM) | 15.6 (≈ 61 µM) | 62.5 (≈ 244 µM) | 31.2 (≈ 122 µM) | 31.2 (≈ 122 µM) | 15.6 (≈ 61 µM) | > 250 | > 10 | > 10 | 15.6 (≈ 61 µM) | 7.81 (≈ 30.5 µM) | 15.6 (≈ 61 µM) | 7.81 (≈ 30.5 µM) | 31.2 (≈ 122 µM) | 15.6 (≈ 61 µM) | > 10 | MFC (Candida tropicalis): 31.2 µg/mL (≈ 122 µM); MIC (Candida tropicalis): 31.2 µg/mL (≈ 122 µM); MFC (Saccharomyces cerevisiae): 15.6 µg/mL (≈ 61 µM); MIC (Saccharomyces cerevisiae): 7.81 µg/mL (≈ 30.5 µM)
Cc1ccc(N2C(=O)C=CC2=O)cc1 | 15.6 (≈ 83.5 µM) | 15.6 (≈ 83.5 µM) | 7.81 (≈ 41.7 µM) | 3.9 (≈ 20.8 µM) | 31.2 (≈ 167 µM) | 15.6 (≈ 83.5 µM) | 31.2 (≈ 167 µM) | 15.6 (≈ 83.5 µM) | 62.5 (≈ 334 µM) | 31.2 (≈ 167 µM) | > 250 | > 10 | > 10 | 3.9 (≈ 20.8 µM) | 1.95 (≈ 10.4 µM) | 7.81 (≈ 41.7 µM) | 1.95 (≈ 10.4 µM) | 3.9 (≈ 20.8 µM) | 1.95 (≈ 10.4 µM) | > 10 | MFC (Candida tropicalis): 31.2 µg/mL (≈ 167 µM); MIC (Candida tropicalis): 15.6 µg/mL (≈ 83.5 µM); MFC (Saccharomyces cerevisiae): 7.81 µg/mL (≈ 41.7 µM); MIC (Saccharomyces cerevisiae): 3.9 µg/mL (≈ 20.8 µM)
CC1=CC(=O)N(c2ccccc2)C1=O | 125 (≈ 668 µM) | 62.5 (≈ 334 µM) | 62.5 (≈ 334 µM) | 31.2 (≈ 167 µM) | 125 (≈ 668 µM) | 62.5 (≈ 334 µM) | 250 (≈ 1340 µM) | 125 (≈ 668 µM) | 62.5 (≈ 334 µM) | 31.2 (≈ 167 µM) | > 250 | > 10 | > 10 | 15.6 (≈ 83.5 µM) | 7.81 (≈ 41.7 µM) | 62.5 (≈ 334 µM) | 31.2 (≈ 167 µM) | 15.6 (≈ 83.5 µM) | 7.81 (≈ 41.7 µM) | > 10 | MFC (Candida tropicalis): 125 µg/mL (≈ 668 µM); MIC (Candida tropicalis): 62.5 µg/mL (≈ 334 µM); MFC (Saccharomyces cerevisiae): 125 µg/mL (≈ 668 µM); MIC (Saccharomyces cerevisiae): 31.2 µg/mL (≈ 167 µM)
